ChEMBL document CHEMBL4837214, “Design, synthesis, and biological evaluation of novel tetrahydroprotoberberine derivatives to reduce SREBPs expression for the treatment of hyperlipidemia” (Eur J Med Chem, 2021)
Active and inactive are the calls of the source. The calls are words filed in the database; no cut-off is given here.

Columns and labels:
HepG2 [1] = assay: Down regulation of precursor and mature forms of SREBP-2 protein expression in human HepG2 cells after 24 hrs by Western blotting analysis; type: functional, cell-based; settings: dose 5-80 µM
In short: (§1)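 HepG2 cells treated 24 h at the indicated doses and lysed in RIPA buffer with protease inhibitors; protein quantified by BCA. Lysates run on 10% SDS-PAGE and blotted to nitrocellulose. After 5% milk block, primary antibody applied overnight at 4 °C and secondary 1 h at room temperature. β-actin served as loading reference.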

HepG2 [2] = assay: Down regulation of intracellular TC level in human HepG2 cells at 10 uM measured after 24 hrs; type: functional, cell-based
In short: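 HepG2 cells grown in six-well plates and exposed 24 h to compound at […]. Cells collected in PBS and sonicated (5 s on, 10 s off, 60 s total). Total cholesterol or triglyceride measured with a colorimetric determination kit.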

[3] = Toxicity in high fat diet-induced C57BL/6J mouse assessed as reduction in body weight at 170 to 340 mg/kg, po measured every week for 6 weeks; type: organism-based; settings: in vivo, 1008 h, dose 170-340 mg/kg
In short: (§2)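 Male C57BL/6J mice, six weeks old, fed a 45%-fat diet (HFD) for 15 weeks; chow-fed mice served as controls. Obese mice were randomized to vehicle (0.1% w/v CMC-Na) or 170 or 340 mg/kg, gavaged daily for 6 weeks while diet continued. Body weight, food intake, organ weights, serum lipids, tissue histology (H&E, Oil red O), liver SREBP blots and liver qPCR followed.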

[4] = Toxicity in C57BL/6J mouse assessed as reduction in liver weight at 170 to 340 mg/kg, po measured every week for 6 weeks; type: organism-based; settings: in vivo, 1008 h, dose 170-340 mg/kg; in short: as §2
HepG2 [5] = assay: Down regulation of precursor and mature forms of SREBP-1 protein expression in human HepG2 cells after 24 hrs by Western blotting analysis; type: functional, cell-based; settings: dose 5-80 µM; in short: as §1
HepG2 [6] = assay: Effect on PCSK9 protein expression in human HepG2 cells at 10 uM incubated for 24 hrs by Western blotting analysis; type: functional, cell-based; in short: as §1
HepG2 [7] = assay: Down regulation of FASN gene expression in human HepG2 cells by qRT-PCR analysis; type: functional, cell-based
HepG2 [8] = assay: Down regulation of LDLR gene expression in human HepG2 cells by qRT-PCR analysis; type: functional, cell-based
[9] = AUC (0 to infinity) in Sprague-Dawley rat at 10 mg/kg, po measured upto 24 hrs by LC-MS/MS analysis; type: ADME, organism-based; set-up: route oral, dose 10 mg/kg, time <=24; settings: in vivo
In short: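 Six SD rats split into two groups (n=3 each), dosed once either intravenously at 1 mg/kg or orally at 10 mg/kg. Blood sampled at 2 min–12 h after IV dosing and at 5 min–24 h after oral dosing. Serum drug level measured by LC/MS/MS. AUC0-∞ is the mean of three runs.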

[10] = Tmax in Sprague-Dawley rat at 1 mg/kg, iv measured upto 12 hrs by LC-MS/MS analysis; type: ADME, organism-based; settings: in vivo
In short: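 Six SD rats split into two groups of three, dosed 1 mg/kg IV or 10 mg/kg orally. IV blood drawn at 2, 5, 15, 30 min and 1, 2, 4, 6, 8, 12 h. Oral blood drawn at 5, 15, 30 min and 1, 2, 4, 6, 8, 12, 24 h. Serum drug measured by LC/MS/MS. Parameters are the average of three runs.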

Mus musculus [11] = assay: Hypolipidemic activity in high fat diet-fed C57BL/6J mouse assessed as reduction in epididymal fat/body weight ratio at 170 to 340 mg/kg/day, po administered for 6 weeks; type: functional, organism-based; settings: dose 170-340 mg/kg/day; in short: as §2
[12] = Toxicity in high fat diet-induced C57BL/6J mouse assessed as change in heart morphology at 170 to 340 mg/kg, po administered for 6 weeks by H and E staining-based assay; type: organism-based; settings: in vivo, 1008 h, dose 170-340 mg/kg; in short: as §2
[13] = Toxicity in high fat diet-induced C57BL/6J mouse assessed as change in kidney morphology at 170 to 340 mg/kg, po administered for 6 weeks by H and E staining-based assay; type: organism-based; settings: in vivo, 1008 h, dose 170-340 mg/kg; in short: as §2
Mus musculus [14] = assay: Hypoglycemic activity in high fat diet-induced C57BL/6J mouse assessed as improvement in glucose tolerance at 170 to 340 mg/kg, po administered daily for 6 weeks and measured up to 120 mins by OGTT method; type: functional, organism-based; settings: dose 170-340 mg/kg; in short: as §2
Mus musculus [15] = assay: Hypoglycemic activity in high fat diet-induced C57BL/6J mouse assessed as improvement in insulin tolerance at 170 to 340 mg/kg, po administered daily for 6 weeks and measured up to 120 mins by ITT method; type: functional, organism-based; settings: dose 170-340 mg/kg; in short: as §2
Mus musculus [16] = assay: Hypolipidemic activity in high fat diet-induced C57BL/6J mouse assessed as reduction in serum TC level at 170 to 340 mg/kg, po administered daily for 6 weeks; type: functional, organism-based; settings: dose 170-340 mg/kg; in short: as §2
Mus musculus [17] = assay: […] activity in high fat diet-induced C57BL/6J mouse assessed as reduction in ACC mRNA level in liver at 170 to 340 mg/kg, po administered daily for 6 weeks by qRT-PCR analysis; type: functional, organism-based; settings: dose 170-340 mg/kg; in short: as §2
Mus musculus [18] = assay: Hypolipidemic activity in high fat diet-induced C57BL/6J mouse assessed as reduction in cell size of BAT at 170 to 340 mg/kg, po administered daily for 6 weeks by H and E staining based assay; type: functional, organism-based; settings: dose 170-340 mg/kg; in short: as §2

SMILES: COc1ccc2c(c1OCC1CCCCC1)CN1CCc3cc4c(cc3C1C2)OCO4 (stereo not drawn)
- Activity (HepG2 [1]): Dose-Dependent Effect
- Activity (HepG2 [2]): Active
- Activity [3]: Toxic
- Activity [4]: Toxic
- Activity (HepG2 [5]): Dose-Dependent Effect
- Activity (HepG2 [6]): inactive
- Activity (HepG2 [7]): Active
- Activity (HepG2 [8]): Active
- AUC [9]: 4290 ng·h/mL
- Tmax [10]: 1.98 min
- Activity (Mus musculus [11]): Active
- Activity [12]: Non-Toxic
- Activity [13]: Non-Toxic
- Activity (Mus musculus [14]): Active
- Activity (Mus musculus [15]): Active
- Activity (Mus musculus [16]): Active
- Activity (Mus musculus [17]): Active
- Activity (Mus musculus [18]): Active
